CAL PDZ FP-1: CAL PDZ peptide-binding inhibitors, primary screen, biochemical, fluorescence polarization, Cer-tagged CAL PDZ, HTS. Golgi-associated PDZ and coiled-coil motif-containing protein (Homo sapiens), Q9HD26. purified CAL PDZ, TMR-peptide fluorescence polarization, 1 h. inhibition, % at 20 µM. 0.02% of 330,000 active. AID 504414, 2011;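 active means highest replicate inhibition of at least 40%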;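 further: plate controls were DMSO neutral control wells for no effect and unlabeled competitor peptide control wells for full effect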
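Assay system – tagged CAL PDZ protein CerCALP, purified · Timing – 1 h at RT · Compound – single point, 20 µM · Measured by – fluorescence polarization from S- and P-plane intensities, G-factor corrected · Evaluation – inhibition from polarization loss · Probe or stimulus – TMR reporter peptide T*-PRC34 · Buffer or medium – pH 7.4 phosphate-saline buffer, reducing agent, detergent, IgG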
miR122 inh: miR-122 Renilla sensor signal increase in Huh7, primary screen, miR-122 inhibitor project, cell-based, single point, plate reader. Huh7 miR-122 Renilla luciferase sensor, 48 h; neutral wells = 0, positive control = 100. activation (reporter increase), % at 12.5 µM. 0.3% of 340,000 active;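 active means mean replicate activation score at least 90 and every replicate individually at or above 90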;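 further: higher luciferase means less miR-122 activity so hits act as miR-122 inhibitors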
PGC1a acetyl inh: inhibitors of PGC1a acetylation signal, primary screen, cell-based, U2OS, AlphaScreen, inhibitor mode | AlphaScreen anti-acetyl-lysine; with virally co-expressed GCN5 acetyltransferase | inhibition, % at 15.6 µM | 0.17% of 350,000 active;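 active means every replicate shows inhibition of at least 40%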;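 further: 0% = neutral control wells and 100% = positive control wells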
CAL PDZ FP-2: untagged CAL PDZ binding inhibitors, primary screen, biochemical, fluorescence polarization, HTS; Golgi-associated PDZ and coiled-coil motif-containing protein (Homo sapiens), Q9HD26; purified CAL PDZ, TMR-peptide fluorescence polarization, 1 h; inhibition, % at 24.9 µM; 0.92% of 300,000 active; AID 602252, 2012;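 active means mean inhibition of at least 30% with at least half of replicates also reaching 30%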;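 further: 0% = DMSO neutral control and 100% = excess unlabeled competitor peptide PRC23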
ARNT TACC3 PPI: disruptors of ARNT/TACC3 protein interaction, primary screen, biochemical, AlphaScreen, single concentration; Transforming acidic coiled-coil-containing protein 3 (Homo sapiens), Q9Y6A5; AlphaScreen His-ARNT PAS-B/GST-TACC3 binding, luminescence; TACC3 fragment carries E629A point mutation; inhibition, % at 9.99 µM; 0.66% of 390,000 active; AID 623870, 2012;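 active means mean inhibition of replicates at least 50% and at least half of replicates each reaching 50%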;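 further: 0% = complete ARNT plus TACC3 wells and 100% = ARNT alone without TACC3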
CFTR F508del cor: F508del CFTR correction, initial screen, CFBE line, single point | CFBE cells, YFP halide quenching; stimulated with forskolin plus potentiator P3; % fluorescence drop versus neutral controls | activity (quench increase), % at 7.58 µM | 0.36% of 350,000 active;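 active means mean added fluorescence quench of at least 8% versus neutral control, with both replicates also reaching 8%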;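 further: cells transiently co-express mutant CFTR-F508del with the halide-sensitive YFP; corrector assay measuring rescue of mutant channel to the surface after 24 h compound exposure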
miR-27b qPCR: miR-27b levels after miR-122 inhibitor treatment, dose response, selectivity assay for miR-122 inhibitor project, cell-based, Huh7, RT-qPCR, dry powder; shares compounds with miR122 inh; Huh7 miR-27b levels, qRT-PCR, 48 h; relative miR-27b level (unnormalised ratio), ratio at 35 µM; 35 tested, under 10 active;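 active means compounds lowering miR-27b whose fitted half-maximal dose is at most twice their top tested dose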
ARNT Alpha ctr: AlphaScreen signal interference compounds, dose response, artefact control for ARNT-TACC3 interaction inhibitor project, biochemical, luminescence, cherry-pick | shares compounds with ARNT TACC3 PPI | His-ARNT PASB-GST AlphaScreen artifact counter-screen | AC50, µM (top dose mostly 68 µM), without a hit: at the highest dose activity change, negative = signal decrease | 50% of 1,200 active | AID 651705, 2012;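 active means every separate test run was called active for a drop in luminescence, with AC50 within twice the top valid dose, actives reach about 71 µM in these data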
* hit, by the source's call; · = no result shown; [ ] = remark or other dose. A selection: hits, their analogues and other compounds. The true share with any hit is near 1.7%.

SMILES	CAL PDZ FP-1	miR122 inh	PGC1a acetyl inh	CAL PDZ FP-2	ARNT TACC3 PPI	CFTR F508del cor	others
O=c1[nH]c(O)c(N=Nc2cc([N+](=O)[O-])ccc2O)c(=O)[nH]1	-2.9	-15.3	-10.3	-0.1	56.6*	-2.4
COC(=O)[C@H]1N[C@H]2c3ccc(C4=CCCC4)c(=O)n3C[C@H]2[C@@H]1CO	·	·	·	·	-0.8	·
CC12CCC(O)CC1CCC1C2CCC2(C)C(C3=CC(=O)OC3)CCC12O (centres undefined)	-1.6	88.2	79.9*	0.6	-9.9	0.3
COc1ccc(Oc2cc(NC(=O)c3nn(C)cc3[N+](=O)[O-])cc([N+](=O)[O-])c2)cc1	·	0.4	78.1*	-8.9	-3.8	-5.5
CC(=O)N1CCN(CC(=O)Nc2ccc(C#N)c(Cl)c2)CC1	0.3	·	37.7	0.8	-7.3	-0.9
O=C1NC(=O)C(Nc2ccc(Cl)c(Cl)c2)C(=O)N1	-2.7	2.2	·	0.9	24.9*	-1.9
C[C@]12CC[C@H](O)C[C@H]1CC[C@@H]1[C@@H]2CC[C@]2(C)[C@@H](C3=CC(=O)OC3)CC[C@]12O	-0.8	122.5*	21.1	-2.7	-6.1	-1.4
COc1ccc(CC2C(=O)NC(C)C(=O)N(C)C3C(=O)N(C)C(Cc4ccc(O)c(c4)Oc4ccc(cc4)C3O)C(=O)NC(C)C(=O)NC(C)C(=O)N2C)cc1 (centres undefined)	0.0	-14.0	76.1*	-3.2	-6.4	-0.6
CCC1CN1P(=O)(c1ccccc1)N1CC1CC (centres undefined)	-0.2	0.6	8.6	113.3*	11.4	4.1
O=C1NC(=O)C(CCc2ccncc2)(Cc2cccc(Cl)c2Cl)C(=O)N1c1ccc(Br)cc1 (centres undefined)	-1.6	491.1*	·	-1.8	·	·
CCN(CC)S(=O)(=O)c1ccc(C)c(NCC(=O)Nc2ccc(C#N)c(Cl)c2)c1	-2.1	119.2*	0.7	-0.2	-0.1	·
Cc1ccccc1-n1c(O)c(/C=N/NC(=O)c2ccccc2O)c(=O)[nH]c1=S	0.0	26.4	-8.6	-1.6	57.1*	-3.4
O=C(O)C[C@@H]1CC[C@H]2NC[C@H](O)COC[C@@H]2O1	·	-1.4[16.7 µM]	1.2	·	-0.2	-2.4
CC=Cc1ccc2n(c1=O)C[C@H]1[C@H](CO)[C@@H](C(=O)OC)[C@@H]2N1CC1CCOCC1 (mixture of isomers)	·	·	·	·	-2.9	·
O=C(O)[C@@H]1[C@@H](CO)[C@@H]2Cn3c(ccc(-c4ccccc4)c3=O)[C@H]1N2S(=O)(=O)c1ccccc1F	·	-3.8[16.7 µM]	·	·	10.3	-0.5
O=[N+]([O-])c1ccc(O)c([N+](=O)[O-])c1	-0.5	-1.4	11.6	-0.7	-2.5	1.9
O=C(Cc1ccccc1)N1C[C@H]2[C@@H](c3ccccc31)[C@H](CO)N2Cc1ccccc1	·	-8.3[16.7 µM]	-37.4	·	-7.2	1.6
COc1ccc(C(CNC(=O)Cc2ccc(Cl)c(Cl)c2)N2CCCCC2)cc1 (centres undefined)	-0.4	10.9	·	61.1*	4.5	-1.4
COC(=O)[C@H]1[C@H](CO)[C@H]2Cn3c(ccc(-c4ccncc4)c3=O)[C@@H]1N2CCc1ccccc1	·	·	·	·	20.0	·
O=C(N/N=C/c1c(O)n(C2CC2)c(=S)[nH]c1=O)c1ccccc1O	-0.6	·	·	1.5	59.9*	·
COc1ccc(C(CNC(=O)Cc2ccc(Cl)c(Cl)c2)N(C)C)cc1 (centres undefined)	-2.7	·	·	1.6	-3.9	1.6
CN(C)CC#Cc1ccc([C@@H]2[C@H]3CN(C(=O)Cc4ccccn4)CCCCN3[C@H]2CO)cc1	·	5.7[16.7 µM]	2.4	·	4.6	-0.7
COC1CC2C=C(C)C=CC=CC(=O)NC(c3ccccc3)CC=CCCC(O)CC(=O)C2=C1O (centres undefined)	·	·	·	·	·	12.3*
COC(=O)[C@H]1[C@H](CO)[C@H]2Cn3c(ccc(-c4ccccc4F)c3=O)[C@@H]1N2Cc1ccncc1	·	-0.4[16.7 µM]	-3.7	·	3.0	-1.7
CCN(CCCl)c1cc(CN(C)C)cc(NC(=O)c2ccc(C(=O)Nc3cc(CN(C)C)cc(N(CC)CCCl)c3)cc2)c1	3.6	-0.9	-3.9	-1.0	53.8*	-0.9	ARNT Alpha ctr=4.28µM*
SMILES	CAL PDZ FP-1	miR122 inh	PGC1a acetyl inh	CAL PDZ FP-2	ARNT TACC3 PPI	CFTR F508del cor	others
CC(=O)NC1=C(N2CC2C)C(=O)C(NC(C)=O)=C(N2CC2C)C1=O (centres undefined)	-0.1	-0.4	2.0	-10.1	8.8*	0.2
CC(=NCCCn1ccnc1)c1c(O)n(-c2ccccc2)c(=O)[nH]c1=O	-0.3	·	·	-2.1	10.6	1.3
C=CCn1c(O)c(C(C)=Nc2ccc(C(=O)O)cc2)c(=O)[nH]c1=O	0.1	-2.2	-1.7	82.5*	-7.2	0.2
C=CCn1c(O)c(C(C)=NCCCn2ccnc2)c(=O)[nH]c1=O	0.1	·	·	-2.7	83.5*	-0.9
N#Cc1cccc(-c2ccc([C@H]3[C@H]4CN(C(=O)Cc5ccncc5)CCCCN4[C@H]3CO)cc2)c1	·	5.8[16.7 µM]	2.8	·	9.5	0.6
CCc1ccc(N2C(=O)NC(=O)C(CCc3ccncc3)(CCc3ccncc3)C2=O)cc1	-1.3	·	·	-4.1	0.4	·
O=C(CN1CCOCC1)Nc1ccc(Br)cc1C(=O)c1ccccc1	-0.2	100.4*	4.4	-5.0	0.8	·	miR-27b qPCR=0.943
COc1ccc(NC(=O)c2cn(CCC#N)nc2-c2cccc([N+](=O)[O-])c2)cc1	0.6	·	·	0.1	-0.9	1.9
CC[C@H](C)[C@@H]1NC(=O)CNC(=O)c2csc(n2)[C@H](C(C)(C)O)OC(=O)C(C)(C)[C@H](CCCC(C)(Cl)Cl)OC(=O)c2csc1n2	·	-17.2	59.7*	·	·	-11.7
Cc1ccc2c(C)c3ccc4ccccc4c3c[n+]2c1	-2.4	9.0	6.9	37.6*	13.4	9.2*

High-throughput results (PubChem BioAssay)
